Shown are actives, neighbours in structure and some others; about 1.5% of the full set was active somewhere.
PKA-R2B act: PKA-R2B complex activation. P22694+P31323. PKA-R2B holoenzyme dissociation, Cy5-IP20 fluorescence polarization; R2B truncated from residue 108, S112A mutant; 0% DMSO only, 100% 113 µM cGMP. activation, % at 11.4 µM. 0.079% of 340,000 active;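 active means activation above a cutoff set at the mean over all compounds plus 3 SD, cut at about 18% in these data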;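 further: higher means more holoenzyme dissociation and a rise in polarization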
Target sequence (P31323 whole entry, looked up, other chains not shown, the tested form may be a part): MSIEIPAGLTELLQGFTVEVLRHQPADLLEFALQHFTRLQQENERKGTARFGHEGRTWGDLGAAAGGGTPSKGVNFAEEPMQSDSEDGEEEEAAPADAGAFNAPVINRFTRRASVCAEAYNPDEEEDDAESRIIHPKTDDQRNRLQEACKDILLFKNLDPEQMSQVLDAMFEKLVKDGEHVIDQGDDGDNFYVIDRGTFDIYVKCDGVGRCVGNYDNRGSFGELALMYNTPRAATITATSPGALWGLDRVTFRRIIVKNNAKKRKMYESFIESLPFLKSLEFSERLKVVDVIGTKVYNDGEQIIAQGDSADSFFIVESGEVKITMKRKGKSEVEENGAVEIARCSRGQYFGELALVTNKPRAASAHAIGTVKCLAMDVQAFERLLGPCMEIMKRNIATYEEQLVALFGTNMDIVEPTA
Tb MetRS inh: Trypanosoma brucei MetRS inhibition; AID 624268; inhibition, % at 11.9 µM; 0.4% of 360,000 active; purified T. brucei MetRS, ATP depletion, Kinase-Glo luminescence;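 active means inhibition above a per-plate cutoff of the control wells' mean inhibition plus 3 SD, cut at about 5.5% in these data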;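 further: 0% = DMSO wells median and 100% = median of wells with control inhibitor compound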
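technique = Kinase-Glo luminescence, ATP depletion format | system = purified MetRS (methionyl-tRNA synthetase) enzyme from Trypanosoma brucei | timing = 15 min preincubation, 2 h reaction, all 25 °C | evaluation = percent inhibition versus plate control medians | dosing = single dose, 11.9 µM final nominal, 0.9% final DMSO | also added = substrates ATP, L-methionine and bulk Escherichia coli tRNA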
Rin1 Abl inh: human Rin1-Abl interaction inhibition | AID 588664 | P00519+Q13671 | 0.4% of 360,000 active | TR-FRET Rin1/Abl binding, biochemical | inhibition, % at 7.35 µM; in the data active means inhibition above about 5%, passing the limit was not always enough
Cardio protect: modulators protecting cardiomyocytes from myocardial damage; H9c2 cardiomyocytes, H2O2 injury protection, ATPLite, 2 h; protection from H2O2 cell death, % at 20 µM; 0.63% of 360,000 active;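 active means compounds giving at least 50% protection of heart cells from peroxide-induced death in the single-dose screen, raw or plate-pattern-corrected value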;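 further: 0% = DMSO wells with peroxide and 100% = DMSO wells without peroxide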
PKA-R1A act: PKA-R1A complex activation; P00514+P68181; AID 504707; activation, % at 11.4 µM; PKA-R1A dissociation, Cy5-IP20 fluorescence polarization; scaled: DMSO 0%, 113 µM cGMP 100%; 0.083% of 340,000 active;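 active means percent activation above the mean of all tested compounds plus 3 SD, cut at about 19% in these data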;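 further: higher means more PKAc released from R1A so a rise in polarization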
* = called active by the depositor; nt = no result given.

SMILES	PKA-R2B act	Tb MetRS inh	Rin1 Abl inh	Cardio protect	PKA-R1A act
CCn1nc(C(=O)OCC(=O)c2c[nH]c3ccccc23)c2ccccc2c1=O	6.9	0.7	-0.7	58.2*	0.7
CCCn1c(=O)c2[nH]c(-c3ccc(OCC(=O)Nc4ccc(C#N)cc4)cc3)nc2n(CCC)c1=O	6.7	-1.1	0.2	94.5*	-8.9
CCCC(c1nnnn1CC(=O)OCC)N(Cc1cc2ccc(C)cc2[nH]c1=O)C1CCCC1 (stereo unspecified)	-2.6	0.5	-1.1	10.3	1.7
Cc1onc(-c2ccccc2Cl)c1C(=O)N[C@@H](C)c1ccccc1	nt	-0.9	-3.6	-6.7	nt
COc1ccc(/C=C2\CN(Cc3ccccc3)C/C(=C\c3ccc(OC)c(O)c3)C2=O)cc1O	-0.4	0.5	4.9	61.3*	2.5
CCCS(=O)(=O)c1c(S(=O)(=O)CCC)c2c(C)cccn2c1C(N)=O	-3.9	-0.1	-2.2	2.7	-21.0
Cc1cc(Br)ccc1NC(=O)CN(C)C(=O)c1ccc(-n2cncn2)c([N+](=O)[O-])c1	9.0	2.9	0.9	3.6	5.6
N#CC1(NC(=O)COC(=O)Cn2[nH]c(=O)c3ccccc3c2=O)CCCCC1	5.7	-0.3	-1.3	73.8*	3.4
CC1Cc2ccccc2N1C(=O)COC(=O)c1n[nH]c(=O)c2ccccc12 (stereo unspecified)	-5.9	-0.4	0.9	53.7*	-4.0
O=C(CC1SC(=Nc2ccccc2)N(CCc2ccccn2)C1=O)Nc1ccc(F)cc1 (stereo unspecified)	2.0	0.0	5.0	-4.1	6.5
Cn1c(=O)c2[nH]c(NN=Cc3ccccc3)nc2n(C)c1=O	0.1	-0.2	-0.2	15.6	-2.7
Cc1cccc(C(=O)NC(C(=O)Nc2nc(-c3ccccn3)cs2)C(C)C)c1 (stereo unspecified)	-1.8	-0.1	0.4	65.6*	-12.4
COC(=O)c1c(C)[nH]c(C(=O)COc2ccc3ccc(=O)oc3c2)c1C	-14.6	-0.4	4.0	80.7*	2.0
CCOC(=O)CNC(=O)CSc1nc2nc(C)c(Br)cc2[nH]1	2.0	-0.1	-1.1	50.3*	-4.6
Cc1ccc(-c2n[nH]c(=O)c3ccccc23)cc1S(=O)(=O)Nc1ccccc1	-7.8	0.1	-2.0	83.2*	-6.1
CC(C)C1Nc2ccc(C(=O)N3CCN(c4ccccn4)CC3)cc2NC1=O (stereo unspecified)	-2.6	-0.2	1.2	51.4*	-4.4
C/C(=N\NC(=O)CSCc1ccc([N+](=O)[O-])cc1)c1ccccc1O	1.9	3.7	-0.3	63.1*	-2.7
CC(OC(=O)CCc1nc2ccccc2c(=O)[nH]1)C(=O)NCc1ccc2c(c1)OCO2 (stereo unspecified)	-14.7	1.1	0.9	67.4*	-0.7
Cc1ccc(Cl)cc1NC(=O)COC(=O)CC1CCCCC1	-7.0	-0.5	2.9	-2.1	-4.0
O=C(O)CCc1nc2ccccc2c(=O)[nH]1	-3.7	-0.8	-0.8	-0.4	0.4
CCN(CC)S(=O)(=O)c1ccc(OC)c(NC(=S)Nc2ccc(C)c(C)c2)c1	0.9	0.9	2.1	-8.4	-9.9
CSc1nc2ccc(S(=O)(=O)Nc3c(C)n(C)n(-c4ccccc4)c3=O)cc2s1	-14.6	-1.0	0.5	106.1*	-4.7
CC(=O)N1CCN(c2ccccc2NC(=O)COc2cc(C)ccc2C(C)C)CC1	-7.3	-1.0	0.8	65.6*	-12.2
Cc1cccc(C(=O)OCC(=O)N2CCCCCC2)c1C	-8.3	-0.5	-0.1	-7.8	-12.0
COc1ccccc1NC(=O)NCCN1CCN(c2cccc(Cl)c2)CC1	-0.1	-0.2	0.5	-6.3	-0.5
SMILES	PKA-R2B act	Tb MetRS inh	Rin1 Abl inh	Cardio protect	PKA-R1A act
CC(=O)NCCNc1nc2cc(-c3cscc3C)sc2c(=O)n1C	nt	0.1	-8.4	6.0	nt
COc1ccc(Cl)c2c1[nH]c1nc(SCc3ccccn3)nnc12	-5.3	-0.8	-7.8	64.1*	-3.1
Oc1cc2c(cc1O)[C@H]1c3ccc(O)c(O)c3OC[C@@]1(O)C2	6.2	0.3	31.4*	14.6	0.6
COc1ccc(C2/C=C\CN(C(=O)c3ccc(C)cc3)[C@H](Cc3ccccc3)C(=O)N2Cc2ccc(F)cc2)cc1 (stereo partly specified)	9.5	0.1	2.1	85.2*	-13.5
COc1ccc(/C=C2\CC/C(=C\c3ccc(OC)c(OC)c3)C2=O)cc1OC	0.4	-1.1	-3.4	-7.5	-12.7
CCOc1cccc(-c2c(C(=O)N/N=C(\C)c3ccccn3)nnn2-c2nonc2N)c1	-8.7	0.0	-4.1	50.8*	-13.9
O=C(O)CCCNC(=O)Cc1ccccc1	4.8	0.1	-2.1	6.1	-5.1
CC1CCN(CCCNC(=O)c2n[nH]c(=O)c3ccccc23)CC1	-6.1	-0.2	-0.5	72.0*	-3.5
CC1CCCC(C)N1C(=O)CSc1nc2ccccc2c(=O)[nH]1 (stereo unspecified)	7.3	-0.2	2.5	70.2*	-3.3
CCS(=O)(=O)N1CCC(C(=O)NCc2ccc(F)cc2)CC1	-20.5	0.1	3.3	-2.4	-5.1
CCOC(=O)c1ccccc1NC(=O)c1ccc2c(=O)n3c(nc2c1)CCCCC3	-9.4	-0.6	-1.5	51.2*	-7.6
O=C(Nc1ccc2oc(-c3ccccc3F)nc2c1)c1ccc([N+](=O)[O-])o1	-2.1	-1.2	1.1	58.1*	-4.1
O=C1CCCN1CCCNS(=O)(=O)c1ccc(F)cc1F	-5.3	0.1	1.8	0.7	-4.4
O=C(COC(=O)Cc1n[nH]c(=O)c2ccccc12)Nc1c(Br)cc([N+](=O)[O-])cc1Br	-8.9	-0.2	1.4	97.4*	-10.7
CC(Oc1ccc(Br)cc1)C(=O)NCC(c1cccs1)N1CCOCC1 (stereo unspecified)	-4.9	-0.3	2.5	-6.6	-5.5
Cc1ccc(C(=O)OCc2nnc(-c3ccccc3)o2)s1	-6.8	0.1	0.4	-4.4	-2.1
N#CC1(NC(=O)COC(=O)CN2C(=O)c3ccccc3C2=O)CCCCC1	-11.4	-0.2	1.6	4.1	8.1
CCC(CC)C(=O)N(CCc1ccc(OC)cc1)Cc1nc2ccccc2c(=O)[nH]1	0.5	0.2	0.2	56.0*	2.1

Compound activity: PubChem BioAssay, several laboratories
